Data set [1] is described as follows: Cytotoxicity against human HepG2 cells assessed as cell growth inhibition after 48 hrs by SRB assay. Type of data set: toxicity, cell-based. In outline:
(§1)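 HepG2, MRC-9 or MCF10A cells (under passage 20) were grown in RPMI 1640 with 10% newborn calf serum and seeded at 1 × 10^4 cells/well one day before treatment. Compounds were applied at various concentrations for 48 h. Viability was measured by sulforhodamine B staining, and GI50 was calculated from the dose-response.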
Background: In SRB staining, fixed cells bind dye roughly in proportion to their protein.

Data set [2] in a line: Cytotoxicity against human MRC9 cells assessed as cell growth inhibition after 48 hrs by SRB assay. Type of data set: toxicity, cell-based. In outline: as §1
The nature of data set [3]: Cytotoxicity against human MCF10A cells assessed as cell growth inhibition after 48 hrs by SRB assay. Type of data set: toxicity, cell-based, MCF-10A. The method, boiled down: as §1
Data set [4] relates to Staphylococcus aureus. The data set can be described thus: Antibacterial activity against Staphylococcus aureus RN4220 after 24 hrs by broth microdilution method. Type of data set: functional. The conditions noted are these: RN4220, 24 h. In outline: (§2)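 Broth microdilution with triplicate serial 2-fold dilutions; inoculum 10^5 cells/mL at 0.2 mL/well. Strains were grown to mid-log phase and diluted 1000-fold. Media: Mueller-Hinton broth for most strains, nutrient broth for A. baumannii, Todd-Hewitt for S. pneumoniae. DMSO was at most 0.05% final. After 24 h at 37 °C, MIC = lowest concentration completely inhibiting growth, read by A650.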
On the technique in general: Broth dilution looks for growth in wells or tubes with falling amounts of substance.

The subject of data set [5] is Staphylococcus aureus. The data set can be described thus: Antibacterial activity against methicillin-resistant Staphylococcus aureus CCARM 3167 after 24 hrs by broth microdilution method. Type of data set: functional. The conditions noted are these: CCARM 3167, 24 h. The method, boiled down:
(§3)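 Strains grown to mid-log phase in Mueller-Hinton broth, diluted 1000-fold; 10^5 cells/mL in Mueller-Hinton broth exposed to serial 2-fold dilutions of compound from DMSO stocks (final DMSO ≤0.05%; 0.05% DMSO vehicle control; ciprofloxacin comparator). Incubated 24 h at 37 °C; growth read by absorbance at 650 nm. MIC = lowest concentration completely inhibiting growth, in triplicate.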

In another data set the test system is Pseudomonas aeruginosa. The data set can be described thus: Antibacterial activity against Pseudomonas aeruginosa KCTC 2004 after 24 hrs by broth microdilution method. The conditions noted are these: KCTC 2004, 24 h. Type of data set: functional. The method, boiled down: as §2
Another data set concerns Acinetobacter baumannii. The data set can be described thus: Antibacterial activity against Acinetobacter baumannii KCTC 2508 after 24 hrs by broth microdilution method. The conditions noted are these: KCTC 2508, 24 h. Format: functional. The method, boiled down:
as §2

Data set [6] concerns Escherichia coli. Put plainly: Antibacterial activity against Escherichia coli KCTC 1682 after 24 hrs by broth microdilution method. Type of data set: functional. The conditions noted are these: KCTC 1682, 24 h. The method, boiled down:
as §2

Another data set concerns Klebsiella pneumoniae. Put plainly: Antibacterial activity against Klebsiella pneumoniae KCTC 22057 after 24 hrs by broth microdilution method. Format: functional. The conditions noted are these: KCTC 22057, 24 h. In outline: as §2
In data set [7] the test system is Staphylococcus aureus. Put plainly: Antibacterial activity against methicillin-resistant Staphylococcus aureus CCARM 3506 after 24 hrs by broth microdilution method. To be noted: CCARM 3506, 24 h. Type of data set: functional. The method, boiled down:
as §3

The subject of data set [8] is Escherichia coli. The data set can be described thus: Antibacterial activity against Escherichia coli CCARM 1356 after 24 hrs by broth microdilution method. To be noted: CCARM 1356, 24 h. Type of data set: functional. The method, boiled down:
as §2

The test system of another data set is Enterococcus faecalis. The data set can be described thus: Antibacterial activity against Enterococcus faecalis KCTC 5191 after 24 hrs by broth microdilution method. Format: functional. The conditions noted are these: KCTC 5191, 24 h. The method, boiled down:
as §2

The test system of another data set is Streptococcus pneumoniae. Put plainly: Antibacterial activity against Streptococcus pneumoniae KCTC 5412 after 24 hrs by broth microdilution method. Format: functional. The conditions noted are these: KCTC 5412, 24 h. The method, boiled down: as §2
The test system of data set [9] is Staphylococcus aureus. The data set can be described thus: Antibacterial activity against quinolone-resistant Staphylococcus aureus CCARM 3519 after 24 hrs by broth microdilution method. Format: functional. To be noted: CCARM 3519, 24 h. In outline: as §3
For data set [10], the system named is Staphylococcus aureus. Put plainly: Antibacterial activity against quinolone-resistant Staphylococcus aureus CCARM 3505 after 24 hrs by broth microdilution method. Format: functional. To be noted: CCARM 3505, 24 h. The method, boiled down: as §3
Data set [11] can be described thus: Cytotoxicity against human MRC9 cells assessed as cell growth inhibition at 50 ug/ml after 48 hrs by SRB assay. Type of data set: toxicity, cell-based. The conditions noted are these: mrc9, 48 h. The method, boiled down: (§4)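 Single-concentration test at 50 μg/mL for 48 h. HepG2, MRC-9 or MCF10A cells (under passage 20) were grown in RPMI 1640 with 10% newborn calf serum and seeded at 1 × 10^4 cells/well one day before treatment. Growth inhibition was read by sulforhodamine B assay.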

Data set [12] is described as follows: Cytotoxicity against human HepG2 cells assessed as cell growth inhibition at 50 ug/ml after 48 hrs by SRB assay. Format: toxicity, cell-based. To be noted: hepg2, 48 h. The method, boiled down:
as §4

A short description of data set [13]: Cytotoxicity against human MCF10A cells assessed as cell growth inhibition at 50 ug/ml after 48 hrs by SRB assay. Type of data set: toxicity, cell-based. The conditions noted are these: mcf-10a. The method, boiled down: as §4

Structures are written as SMILES. Values after ≈ are worked out from the molar mass of the structure shown. Counter-ions that a name gives are not always drawn. A value given as a limit tells only on which side of the number the result lay.

In general, GI50 refers to the concentration that inhibits growth by half. The MIC is the least concentration at which growth counts as inhibited. A lower MIC goes with a more susceptible organism.

As for `COc1cccc2c1C(=O)c1c(O)c3c(c(O)c1C2=O)C[C@@](O)(C(=O)CO)C[C@@H]3O[C@H]1C[C@H](N)[C@H](O)[C@H](C)O1` [DOXORUBICIN HYDROCHLORIDE], the concentration for 50% growth inhibition (GI50) at 48 h in data set [1], in data set [2] and in data set [3] was 0.04 to 0.08 µg/mL throughout.

For the compound `CO[C@H](C(=O)O)[C@H](NC(=O)c1ccc(NC(=O)c2ccc([N+](=O)[O-])cc2)cc1)C(=O)Nc1ccc(C(=O)Nc2ccc(C(=O)Nc3ccc(C(=O)O)cc3OC(C)C)c(O)c2OC(C)C)cc1`, the MIC in the data set on Staphylococcus aureus [4] was 2 µg/mL (≈ 2.17 µM); in the data set on Staphylococcus aureus [5], 1 µg/mL (≈ 1.09 µM); with Pseudomonas aeruginosa it was > 16 µg/mL; against Acinetobacter baumannii it was 4 µg/mL (≈ 4.34 µM); against Escherichia coli [6], 4 µg/mL (≈ 4.34 µM); in the data set with Klebsiella pneumoniae it was > 16 µg/mL. Further, the MIC in the data set with Staphylococcus aureus [7] was 1 µg/mL (≈ 1.09 µM); with Escherichia coli [8], 16 µg/mL (≈ 17.4 µM); with Enterococcus faecalis, 4 µg/mL (≈ 4.34 µM); in the data set with Streptococcus pneumoniae, > 16 µg/mL.

With `O=C(O)c1cn(C2CC2)c2cc(N3CCNCC3)c(F)cc2c1=O` [CIPROFLOXACIN], the MIC in the data set on Staphylococcus aureus [9] is 128 µg/mL (≈ 386 µM); in the data set on Staphylococcus aureus [10] it was 128 µg/mL (≈ 386 µM); with Staphylococcus aureus [5] it was 2 µg/mL (≈ 6.04 µM); with Pseudomonas aeruginosa, 0.06 µg/mL (≈ 0.181 µM); against Acinetobacter baumannii it was 0.125 µg/mL (≈ 0.377 µM); against Klebsiella pneumoniae, 0.006 µg/mL (≈ 0.0181 µM). Further, the minimal inhibitory concentration (MIC) against Escherichia coli [8] stood at 64 µg/mL (≈ 193 µM); with Enterococcus faecalis, 0.5 µg/mL (≈ 1.51 µM).

For the compound `CO[C@@H](C(N)=O)[C@H](NC(=O)c1ccc(NC(=O)c2ccc([N+](=O)[O-])cc2)cc1)C(=O)Nc1ccc(C(=O)Nc2ccc(C(=O)Nc3ccc(C(=O)O)c(O)c3OC(C)C)c(O)c2OC(C)C)cc1`, the MIC is 0.25 µg/mL (≈ 0.267 µM) in the data set with Staphylococcus aureus [9]; 0.125 µg/mL (≈ 0.134 µM) in the data set with Staphylococcus aureus [10]; 0.015 µg/mL (≈ 0.016 µM) against Staphylococcus aureus [4]; 0.015 µg/mL (≈ 0.016 µM) in the data set with Staphylococcus aureus [5]; 4 µg/mL (≈ 4.27 µM) in the data set on Pseudomonas aeruginosa; 0.125 µg/mL (≈ 0.134 µM) with Acinetobacter baumannii. Moreover, the MIC amounted to 0.125 µg/mL (≈ 0.134 µM) against Escherichia coli [6]; 2 µg/mL (≈ 2.14 µM) against Klebsiella pneumoniae; 0.015 µg/mL (≈ 0.016 µM) against Staphylococcus aureus [7]; 0.125 µg/mL (≈ 0.134 µM) in the data set with Escherichia coli [8]; 0.03 µg/mL (≈ 0.0321 µM) in the data set with Enterococcus faecalis; 0.25 µg/mL (≈ 0.267 µM) in the data set with Streptococcus pneumoniae.

For the compound `CO[C@@H](C(N)=O)[C@H](NC(=O)c1ccc(NC(=O)c2ccc([N+](=O)[O-])cc2)cc1)C(=O)Nc1ccc(C(=O)Nc2ccc(C(=O)Nc3ccc(C(=O)O)cc3OC(C)C)c(O)c2OC(C)C)cc1`, the minimal inhibitory concentration (MIC) was 2 µg/mL (≈ 2.17 µM) with Staphylococcus aureus [9]; 1 µg/mL (≈ 1.09 µM) in the data set with Staphylococcus aureus [10]; 0.063 µg/mL (≈ 0.0685 µM) in the data set on Staphylococcus aureus [4]; 0.125 µg/mL (≈ 0.136 µM) against Staphylococcus aureus [5]; 8 µg/mL (≈ 8.7 µM) in the data set with Pseudomonas aeruginosa; 0.25 µg/mL (≈ 0.272 µM) in the data set on Acinetobacter baumannii. Besides, the minimum inhibitory concentration (MIC) in the data set with Escherichia coli [6] came out at 0.5 µg/mL (≈ 0.544 µM); with Klebsiella pneumoniae, 8 µg/mL (≈ 8.7 µM); with Staphylococcus aureus [7], 0.125 µg/mL (≈ 0.136 µM); against Escherichia coli [8] it was 1 µg/mL (≈ 1.09 µM); against Enterococcus faecalis, 0.125 µg/mL (≈ 0.136 µM); in the data set on Streptococcus pneumoniae it was 2 µg/mL (≈ 2.17 µM). Further, the Activity result in [11], in [12] and in data set [13] was “Non-Toxic” in each case.

Values taken from ChEMBL document CHEMBL3871278, “Isolation of Coralmycins A and B, Potent Anti-Gram Negative Compounds from the Myxobacteria Corallococcus coralloides M23” (J Nat Prod, 2016).
